pIC50: −log10 of the molar value. The source made the active and inactive calls. The rule behind the calls is not given here.
How the values were obtained:
[1] = biological target: T1, Hepatocyte growth factor receptor (Homo sapiens, UniProt P08581); test: Inhibition of c-Met (unknown origin) using poly (Glu, Tyr) 4:1 as substrate at 10 uM after 60 mins by ELISA
How it was run: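 ELISA on wells precoated with 20 µg/mL poly(Glu,Tyr)4:1. Purified kinase with 10 µmol/L ATP in 50 mM HEPES pH 7.4, 50 mM MgCl₂, 0.5 mM MnCl₂, 0.2 mM Na₃VO₄, 1 mM DTT; 1% DMSO vehicle. 60 min at 37°C. Phosphotyrosine detected with PY99 antibody, then HRP anti-mouse IgG and o-phenylenediamine/H₂O₂, A490. Inhibition = [1−(A490/A490 control)]×100%; IC50 from curves.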

[2] = biological target: T1, Hepatocyte growth factor receptor; test: Inhibition of c-Met (unknown origin) using poly (Glu, Tyr) 4:1 as substrate after 60 mins by ELISA
[3] = Antiproliferative activity against human EBC1 cells after 72 hrs; details: EBC-1, 72 h
[4] = tested on: SNU-5; test: Antiproliferative activity against human SNU5 cells after 72 hrs; details: SNU-5, 72 h
[5] = tested on: HCT-116; test: Antiproliferative activity against human HCT116 cells after 72 hrs; details: HCT-116, 72 h
[6] = tested on: SK-OV-3; test: Antiproliferative activity against human SKOV3 cells after 72 hrs; details: SK-OV-3, 72 h
[7] = tested on: SK-MEL-28; test: Antiproliferative activity against human SK-MEL-28 cells after 72 hrs; details: SK-MEL-28, 72 h
[8] = tested on: MDA-MB-231; test: Antiproliferative activity against human MDA-MB-231 cells after 72 hrs; details: MDA-MB-231, 72 h
[9] = tested on: NIH3T3; test: Antitumor activity against mouse NIH/3T3 cells expressing TPR/Met allografted in mouse assessed as tumor growth inhibition at 50 mg/kg, po qd administered for 2 weeks measured twice per week relative to vehicle-treated control; type: functional; details: NIH3T3, 336 h, read-out: TGI
How it was run: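 Tumor fragments (1 mm³) implanted s.c. in right flank of nude mice by trocar. Randomized at 100–150 mm³ tumor volume. Dosed orally 7 days/week for 2 weeks; vehicle controls. Calipers twice weekly; TV = length×width²/2. Inhibition = 100%×{1−[(T day14−T day0)/(C day14−C day0)]}. n = 6/group, Student's t-test.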

[10] = tested on: NCI-H441; test: Antiproliferative activity against human NCI-H441 cells after 72 hrs; details: NCI-H441, 72 h
[11] = tested on: NCI-H661; test: Antiproliferative activity against human NCI-H661 cells after 72 hrs; details: NCI-H661, 72 h
[12] = tested on: MKN-45; test: Antiproliferative activity against human MKN45 cells after 72 hrs; details: MKN-45, 72 h
[13] = tested on: MCF7; test: Antiproliferative activity against human MCF7 cells after 72 hrs; details: MCF7, 72 h
[14] = biological target: T1, Hepatocyte growth factor receptor; test: Inhibition of c-Met in gefitinib-resistant human HCC827 cells assessed as inhibition of p44/42 phosphorylation at 0.5 uM after 2 hrs by Western blotting analysis; type: cell-based
How it was run: (§1)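 Cells grown to exponential phase, treated with compound 2 h at 37°C, lysed in 1× SDS sample buffer, resolved on 10% SDS-PAGE and transferred to nitrocellulose for immunoblotting.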

[15] = biological target: T1, Hepatocyte growth factor receptor; test: Inhibition of c-Met in gefitinib-resistant human HCC827 cells assessed as inhibition of AKT phosphorylation at 0.5 uM after 2 hrs by Western blotting analysis; type: cell-based; how it was run: as §1
[16] = biological target: T1, Hepatocyte growth factor receptor; test: Inhibition of c-Met phosphorylation in gefitinib-resistant human HCC827 cells at 0.5 uM after 2 hrs by Western blotting analysis; type: cell-based; how it was run: as §1

T1 sequence (P08581 whole entry): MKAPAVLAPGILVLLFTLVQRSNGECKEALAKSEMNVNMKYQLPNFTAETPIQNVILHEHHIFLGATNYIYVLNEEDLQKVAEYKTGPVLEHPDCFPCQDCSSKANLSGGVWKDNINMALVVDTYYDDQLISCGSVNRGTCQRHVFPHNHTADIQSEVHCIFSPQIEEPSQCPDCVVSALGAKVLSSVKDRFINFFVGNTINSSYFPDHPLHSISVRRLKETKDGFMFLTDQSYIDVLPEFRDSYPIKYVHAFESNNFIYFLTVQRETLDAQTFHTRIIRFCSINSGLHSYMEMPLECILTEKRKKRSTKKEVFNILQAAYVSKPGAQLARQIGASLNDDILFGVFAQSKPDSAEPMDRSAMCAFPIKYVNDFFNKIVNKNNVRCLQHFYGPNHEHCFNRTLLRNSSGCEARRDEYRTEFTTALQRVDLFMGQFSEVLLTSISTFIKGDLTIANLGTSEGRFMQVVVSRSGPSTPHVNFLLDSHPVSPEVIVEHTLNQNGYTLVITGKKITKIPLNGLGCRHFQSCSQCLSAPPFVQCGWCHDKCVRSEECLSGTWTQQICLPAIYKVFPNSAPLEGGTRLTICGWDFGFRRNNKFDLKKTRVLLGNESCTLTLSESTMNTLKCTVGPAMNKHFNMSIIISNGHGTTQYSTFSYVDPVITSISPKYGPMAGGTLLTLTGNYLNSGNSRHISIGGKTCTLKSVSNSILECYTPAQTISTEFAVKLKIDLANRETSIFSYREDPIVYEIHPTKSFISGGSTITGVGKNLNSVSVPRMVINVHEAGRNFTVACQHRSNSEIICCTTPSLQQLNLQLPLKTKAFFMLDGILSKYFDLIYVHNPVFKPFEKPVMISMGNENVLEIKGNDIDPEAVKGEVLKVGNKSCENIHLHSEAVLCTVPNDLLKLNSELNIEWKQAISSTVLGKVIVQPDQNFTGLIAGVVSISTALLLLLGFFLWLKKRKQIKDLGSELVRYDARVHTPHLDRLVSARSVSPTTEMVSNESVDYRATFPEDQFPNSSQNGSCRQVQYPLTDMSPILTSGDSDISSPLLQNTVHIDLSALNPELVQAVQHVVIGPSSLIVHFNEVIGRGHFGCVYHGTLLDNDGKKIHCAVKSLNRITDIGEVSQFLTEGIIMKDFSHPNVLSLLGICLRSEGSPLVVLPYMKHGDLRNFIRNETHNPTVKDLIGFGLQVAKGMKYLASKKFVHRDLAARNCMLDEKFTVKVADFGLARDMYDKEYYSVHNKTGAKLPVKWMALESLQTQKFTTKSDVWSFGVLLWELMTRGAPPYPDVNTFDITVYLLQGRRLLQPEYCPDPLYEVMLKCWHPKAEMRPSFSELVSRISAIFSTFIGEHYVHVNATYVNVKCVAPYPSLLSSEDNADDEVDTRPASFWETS

Compound: CC(NS(=O)(=O)c1cc(-c2cnn(C3CCNCC3)c2)cnc1N)c1c(Cl)ccc(F)c1Cl (configuration not stated)
- pIC50 [1]: < 5.00

Compound: C[C@H](Sc1cc(-c2cnn(C3CCNCC3)c2)cnc1N)c1c(Cl)ccc(F)c1Cl
- pIC50 [2]: 6.77

Compound: C[C@@H](Oc1cc(-c2cnn(C3CCNCC3)c2)cnc1N)c1c(Cl)ccc(F)c1Cl [CRIZOTINIB]
- pIC50 [3]: 7.64
- pIC50 [4]: 7.80
- pIC50 [5]: 4.83
- pIC50 [6]: 4.89
- pIC50 [7]: 4.96
- pIC50 [8]: 4.97
- inhibition in vivo at 50 mg/kg [9]: 82.4%
- pIC50 [10]: 4.76
- pIC50 [11]: 4.94
- pIC50 [12]: 7.89
- pIC50 [13]: 5.02

Compound: CC(Sc1cc(-c2cnn(C3CCNCC3)c2)cnc1N)c1c(Cl)ccc(F)c1Cl (racemic)
- pIC50 [2]: 7.79

Compound: COc1cc2ncnc(Nc3ccc(F)c(Cl)c3)c2cc1OCCCN1CCOCC1
- inhibition [14]: inactive
- inhibition [15]: inactive
- inhibition [16]: Active

— ChEMBL document CHEMBL2440064, “Synthesis and biological evaluation of 2-amino-5-aryl-3-benzylthiopyridine scaffold based potent c-Met inhibitors” (Bioorg Med Chem, 2013)
